pIC50: −log10 of the molar value. Activity calls are given as the source filed them. The rule behind the calls is not given here.
Key:
NCI-H460 = experiment: Cytotoxicity against human NCI-H460 cells after 1 hr; format: functional, cell-based; settings: NCI-H460, 1 h
Outline: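 Cells harvested at 72 h and counted by Coulter counter. IC50 is the concentration giving 50% less growth than untreated control, as mean of three assays.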

[1] = target: T1, DNA topoisomerase 1 (Homo sapiens) (UniProt P11387); experiment: Effect on stabilization of human recombinant topoisomerase 1-mediated DNA cleavage after 30 mins
T1 sequence (whole entry): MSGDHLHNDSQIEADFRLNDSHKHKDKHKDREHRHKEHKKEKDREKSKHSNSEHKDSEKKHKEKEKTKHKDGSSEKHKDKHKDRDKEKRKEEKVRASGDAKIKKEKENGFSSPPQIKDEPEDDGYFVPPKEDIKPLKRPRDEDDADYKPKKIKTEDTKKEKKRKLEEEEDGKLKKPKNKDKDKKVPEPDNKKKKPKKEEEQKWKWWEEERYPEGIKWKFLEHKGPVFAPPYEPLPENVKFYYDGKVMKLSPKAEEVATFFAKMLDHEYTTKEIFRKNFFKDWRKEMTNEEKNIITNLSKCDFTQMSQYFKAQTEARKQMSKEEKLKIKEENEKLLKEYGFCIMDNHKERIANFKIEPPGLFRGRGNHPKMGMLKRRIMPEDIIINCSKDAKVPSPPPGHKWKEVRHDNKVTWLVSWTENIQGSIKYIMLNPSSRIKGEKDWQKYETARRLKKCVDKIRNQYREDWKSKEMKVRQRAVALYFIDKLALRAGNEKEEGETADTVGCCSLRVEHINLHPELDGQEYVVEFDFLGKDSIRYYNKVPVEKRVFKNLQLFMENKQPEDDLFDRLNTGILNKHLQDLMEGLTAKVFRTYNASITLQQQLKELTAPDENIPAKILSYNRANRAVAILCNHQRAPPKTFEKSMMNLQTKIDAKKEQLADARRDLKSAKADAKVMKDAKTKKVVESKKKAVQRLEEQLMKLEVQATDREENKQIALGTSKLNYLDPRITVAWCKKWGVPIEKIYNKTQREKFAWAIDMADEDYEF
Outline: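 3'-end-labelled 751-bp BamHI–EcoRI SV40 DNA fragment (20,000 cpm/sample) with 640 ng full-length human recombinant topo I. Buffer: 10 mM Tris–HCl pH 7.6, 150 mM KCl, 5 mM MgCl2, 15 µg/ml BSA, 0.1 mM DTT. Drug at 1, 10, 50 µM, 30 min at 37 °C. Stopped with 0.5% SDS/0.3 mg/ml proteinase K, 45 min at 42 °C. Denaturing 8% polyacrylamide gel.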

[2] = target: T1, DNA topoisomerase 1 (Homo sapiens); experiment: Inhibition of human recombinant topoisomerase 1 assessed as DNA plasmid relaxation after 30 mins
Outline: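 Supercoiled pBR322 DNA (200 ng) with purified topo I in 20 mM Tris–HCl pH 7.6, 150 mM KCl, 5 mM MgCl2, 0.1 mM EDTA, 0.1 mM DTT, 0.5 µg/ml BSA. Compound at 1, 10, 50 µM, 30 min at 37 °C. Stopped with SDS/proteinase K at 42 °C for 45 min. Run on 0.8% agarose, ethidium bromide stained.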

Cc1cc(=O)c2ccc3c(c2o1)C(=O)c1c(O)cccc1C3=O
pIC50 (NCI-H460): 5.26
Activity [1]: Active
Activity [2]: inactive

COc1cccc2c1C(=O)c1c(O)cccc1C2=O
pIC50 (NCI-H460): < 4.00
Activity [1]: Active

CC[C@@]1(O)C(=O)OCc2c1cc1n(c2=O)Cc2cc3c(CN(C)C)c(O)ccc3nc2-1 [TOPOTECAN]
pIC50 (NCI-H460): 5.93

COc1cccc2c1C(=O)c1c(ccc3c(=O)cc(-c4ccccc4)oc13)C2=O
pIC50 (NCI-H460): < 4.00

Cc1cc(=O)c2ccc3c(c2o1)C(=O)c1c(O)ccc([N+](=O)[O-])c1C3=O
pIC50 (NCI-H460): 5.04

COc1cccc2c1C(=O)c1c(ccc3c(=O)cc(C)oc13)C2=O
pIC50 (NCI-H460): < 3.59

COc1cccc2c1C(=O)c1c(OCCN(C)C)cccc1C2=O
pIC50 (NCI-H460): < 4.00
Activity [1]: Active

Cc1cc(=O)c2c(O)cc3c(c2o1)C(=O)c1c(O)cc(O)cc1C3=O [TOPOPYRONE C]
pIC50 (NCI-H460): 4.53

Cc1oc2c3c(ccc2c(=O)c1Br)C(=O)c1cccc(O)c1C3=O
pIC50 (NCI-H460): 5.19

Cc1cc(=O)c2ccc3c(c2o1)C(=O)c1c(OCCN(C)C)cccc1C3=O
pIC50 (NCI-H460): 5.15

Cc1oc2c3c(ccc2c(=O)c1Br)C(=O)c1ccc(Br)c(O)c1C3=O
pIC50 (NCI-H460): 5.31
Activity [2]: inactive

COc1cccc2c1C(=O)c1c(O)ccc([N+](=O)[O-])c1C2=O
pIC50 (NCI-H460): 3.80
Activity [1]: Active

COc1cc(OC)c2c(c1)C(=O)c1cc(OC)c3c(=O)cc(C)oc3c1C2=O
pIC50 (NCI-H460): < 4.00

O=C1c2cccc(O)c2C(=O)c2c1ccc1c(=O)cc(-c3ccccc3)oc21
pIC50 (NCI-H460): 5.15
